This experiment concerns the target Growth hormone secretagogue receptor type 1 (Homo sapiens, UniProt Q92847). In words: Inhibition of ghrelin binding to Growth hormone secretagogue receptor expressed in BHK cells. It counts as cell-based. The method in brief: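 Competition binding against ¹²⁵I-ghrelin at the human GHS receptor expressed in BHK cells. Values are displacement of the radiolabelled ghrelin tracer by the test compounds.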

We go through 14 molecules from ChEMBL document CHEMBL1146820, “Parallel solid-phase synthesis of disubstituted (5-biphenyltetrazolyl) hydantoins and thiohydantoins targeting the growth hormone secretagogue receptor” (Bioorg Med Chem Lett, 2004).

What is called IC50 is the concentration at which inhibition is half-maximal. Lower therefore signals inhibition by little substance.

Structures are written as SMILES.

Chain of Growth hormone secretagogue receptor type 1 (Q92847 whole entry): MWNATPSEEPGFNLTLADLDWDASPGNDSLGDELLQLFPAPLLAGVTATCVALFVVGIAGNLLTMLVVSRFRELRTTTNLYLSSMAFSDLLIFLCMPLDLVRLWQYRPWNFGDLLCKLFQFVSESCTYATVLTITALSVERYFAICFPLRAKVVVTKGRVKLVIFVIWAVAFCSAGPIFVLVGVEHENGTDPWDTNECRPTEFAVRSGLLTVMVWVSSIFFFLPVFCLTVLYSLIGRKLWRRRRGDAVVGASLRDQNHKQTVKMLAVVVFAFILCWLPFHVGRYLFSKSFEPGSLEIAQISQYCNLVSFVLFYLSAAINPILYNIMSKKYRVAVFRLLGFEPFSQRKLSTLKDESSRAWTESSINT

Take `O=C1[C@H](CCc2ccccc2)N(Cc2ccc(-c3ccccc3-c3nn[nH]n3)cc2)C(=S)N1CCCN1CCOCC1`: the IC50 is 45 µM.

`CN(C)C(=O)CCN1C(=O)[C@H](CCc2ccccc2)N(Cc2ccc(-c3ccccc3-c3nn[nH]n3)cc2)C1=O` had an IC50 greater than 100 µM.

Regarding `CN(C)CCCN1C(=O)[C@H](c2ccccc2)N(Cc2ccc(-c3ccccc3-c3nn[nH]n3)cc2)C1=S`, the IC50 amounted to 35 µM.

Molecule `O=C1[C@H](CCc2ccccc2)N(Cc2ccc(-c3ccccc3-c3nn[nH]n3)cc2F)C(=O)N1CCCN1CCCCC1` registered an IC50 of 1.6 µM.

In turn, `CN(C)CCCN1C(=O)[C@H](Cc2ccccc2)N(Cc2ccc(-c3ccccc3-c3nn[nH]n3)cc2)C1=S` yielded an IC50 of 35 µM.

Molecule `O=C1[C@H](Cc2c[nH]c3ccccc23)N(Cc2ccc(-c3ccccc3-c3nn[nH]n3)cc2)C(=O)N1C1CCNCC1` had an IC50 of 50 µM.

The molecule `CN(C)c1ccc(N2C(=O)[C@H](CCc3ccccc3)N(Cc3ccc(-c4ccccc4-c4nn[nH]n4)cc3)C2=S)cc1` had an IC50 greater than 100 µM.

Consider `O=C1[C@H](CCc2ccccc2)N(Cc2ccc(-c3ccccc3-c3nn[nH]n3)cc2)C(=O)N1CCCN1CCCC1`, for which the IC50 was found to be 1.1 µM.

As for `CN(C)CCCN1C(=O)[C@H](CCc2ccccc2)N(Cc2ccc(-c3ccccc3-c3nn[nH]n3)cc2)C1=S`, the IC50 stood at 8.2 µM.

As to `NCCCN1C(=O)[C@H](CCc2ccccc2)N(Cc2ccc(-c3ccccc3-c3nn[nH]n3)cc2)C1=O`, the IC50 was greater than 100 µM.

Molecule `CN(C)CCCN1C(=O)[C@H](CCc2ccccc2)N(Cc2ccc(-c3ccccc3-c3nn[nH]n3)cc2)C1=O` registered an IC50 of 4 µM.

Regarding `O=C1[C@H](CCc2ccccc2)N(Cc2ccc(-c3ccccc3-c3nn[nH]n3)s2)C(=O)N1CCCN1CCCCC1`, the IC50 amounted to 15 µM.

In the case of `O=C1[C@H](CCc2ccccc2)N(Cc2ccc(-c3ccccc3-c3nn[nH]n3)cc2)C(=O)N1CCCN1CCCCC1`, the IC50 was determined as 0.6 µM.

`O=C1[C@H](CCc2ccccc2)N(Cc2cc(-c3ccccc3-c3nn[nH]n3)cs2)C(=O)N1CCCN1CCCCC1`: the 50% inhibitory concentration (IC50) was 1.3 µM.
